From ChEMBL document CHEMBL2385031, “Design, synthesis, and initial evaluation of a high affinity positron emission tomography probe for imaging matrix metalloproteinases 2 and 9” (J Med Chem, 2013)
pIC50: −log10 of the molar value.

How the values were obtained:
[1] = target: 72 kDa type IV collagenase (Homo sapiens, UniProt P08253); assay: Inhibition of human full length MMP2 using Mca-Pro-Leu-Gly-Leu-Dpa(Dnp)-Ala-Arg-NH2 as substrate measured up to 120 mins by fluorescence assay
Method in brief: (§1)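 Recombinant full-length human enzyme activated with APMA, used at 0.1 nM final in 50 mM Tris/HCl pH 7.5, 10 mM CaCl2, 150 mM NaCl, 0.05% Brij-35. Inhibitor added from DMSO (e.g., 1 nM to 30 μM). Activity read as initial slope of fluorescence rise from cleavage of an internally quenched fluorogenic substrate; IC50 derived.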

[2] = target: Matrix metalloproteinase-9 (Homo sapiens, UniProt P14780); assay: Inhibition of human full length MMP9 using Mca-Pro-Leu-Gly-Leu-Dpa(Dnp)-Ala-Arg-NH2 as substrate measured up to 120 mins by fluorescence assay; method in brief: as §1
Matrix metalloproteinase-9, sequence (P14780 whole entry): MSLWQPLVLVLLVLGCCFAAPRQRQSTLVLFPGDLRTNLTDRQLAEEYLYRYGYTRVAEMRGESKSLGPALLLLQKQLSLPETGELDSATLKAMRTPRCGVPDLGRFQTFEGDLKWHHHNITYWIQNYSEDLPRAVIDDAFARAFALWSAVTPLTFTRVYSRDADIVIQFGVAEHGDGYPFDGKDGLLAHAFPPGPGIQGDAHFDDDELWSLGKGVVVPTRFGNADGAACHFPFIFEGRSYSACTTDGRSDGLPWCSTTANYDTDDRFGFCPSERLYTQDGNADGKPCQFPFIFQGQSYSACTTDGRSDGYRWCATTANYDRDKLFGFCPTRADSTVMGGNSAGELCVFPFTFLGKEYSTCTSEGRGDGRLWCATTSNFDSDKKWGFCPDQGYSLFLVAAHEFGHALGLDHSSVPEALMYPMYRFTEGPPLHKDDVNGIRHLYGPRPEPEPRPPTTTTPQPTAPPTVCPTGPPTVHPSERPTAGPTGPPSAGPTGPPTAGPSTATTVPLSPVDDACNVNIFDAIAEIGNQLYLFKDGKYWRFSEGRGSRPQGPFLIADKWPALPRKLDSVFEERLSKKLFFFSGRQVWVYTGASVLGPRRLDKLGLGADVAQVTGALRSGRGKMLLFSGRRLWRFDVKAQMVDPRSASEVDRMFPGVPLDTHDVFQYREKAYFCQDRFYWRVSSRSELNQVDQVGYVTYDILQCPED

Interstitial collagenase = target: T1, Interstitial collagenase (Homo sapiens, UniProt P03956); assay: Inhibition of MMP1 (unknown origin)
T1 sequence (P03956 whole entry): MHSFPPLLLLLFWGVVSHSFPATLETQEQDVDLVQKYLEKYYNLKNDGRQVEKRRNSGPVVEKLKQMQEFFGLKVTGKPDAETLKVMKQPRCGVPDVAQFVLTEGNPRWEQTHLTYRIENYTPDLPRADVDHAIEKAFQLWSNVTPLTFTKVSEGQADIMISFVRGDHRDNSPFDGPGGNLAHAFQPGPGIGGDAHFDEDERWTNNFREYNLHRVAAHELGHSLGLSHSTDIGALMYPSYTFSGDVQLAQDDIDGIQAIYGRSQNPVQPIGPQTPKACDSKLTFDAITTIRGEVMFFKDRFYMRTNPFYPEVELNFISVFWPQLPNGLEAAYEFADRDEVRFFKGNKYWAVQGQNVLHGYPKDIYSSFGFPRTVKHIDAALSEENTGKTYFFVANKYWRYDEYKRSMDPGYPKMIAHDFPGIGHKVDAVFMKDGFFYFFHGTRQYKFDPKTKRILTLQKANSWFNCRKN

[3] = Drug uptake in C57BL/6 mouse urinary bladder at 5.3 MBq, iv by PET/CT imaging; type: ADME, organism-based; conditions: in vivo
Method in brief: (§2)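 Single C57BL/6 mouse, 5.3 MBq 18F-tracer via tail vein, isoflurane 2−3% in oxygen/air, body kept at 37 °C. Small-animal PET/CT, two-bed static acquisition: anterior 8−22 min, posterior 23−38 min post-injection; images averaged 8−38 min.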

Bone = assay: Drug uptake in C57BL/6 mouse bone at 5.3 MBq, iv by PET/CT imaging; type: ADME, organism-based, Bone element; conditions: in vivo; method in brief: as §2
[4] = Drug excretion in C57BL/6 mouse urine at 650 MBq/mL after 15 to 60 mins by UPLC analysis; type: ADME, tissue-based; conditions: in the assay text read “after 60 mins” for “after 15 to 60 mins”, read-out: Drug excretion
Method in brief: (§3)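 C57BL/6 mice given 150 μL of 650 MBq/mL (17.5 mCi/mL) 18F-labelled tracer each; killed by decapitation at 15, 30 and 60 min post-injection. Blood and urine collected, proteins precipitated with twice the volume of ice-cold acetonitrile, centrifuged; supernatants analysed by radio-UPLC for intact tracer versus metabolites.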

Blood = assay: Drug metabolism in C57BL/6 mouse blood assessed as compound remaining at 650 MBq/mL after 15 to 60 mins by UPLC analysis; type: ADME, tissue-based; method in brief: as §3
Plasma [5] = assay: Metabolic stability in rat plasma at 60 Mbq up to 2 hrs by UPLC analysis; type: ADME, cell-free
Method in brief: (§4)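 About 60 MBq formulated 18F-tracer (5% ethanol in PBS) added to ~0.5 mL plasma, split into six aliquots. Zero-time sample quenched immediately with methanol; others incubated at 37 °C with shaking and quenched with ice-cold methanol at 5, 30, 60, 90, 120 min. Proteins removed by centrifugation at 10000g, 10 min; supernatants analysed by UPLC.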

Plasma [6] = assay: Metabolic stability in human plasma at 60 Mbq up to 2 hrs by UPLC analysis; type: ADME, cell-free; method in brief: as §4

72 kDa type IV collagenase, sequence (P08253 whole entry): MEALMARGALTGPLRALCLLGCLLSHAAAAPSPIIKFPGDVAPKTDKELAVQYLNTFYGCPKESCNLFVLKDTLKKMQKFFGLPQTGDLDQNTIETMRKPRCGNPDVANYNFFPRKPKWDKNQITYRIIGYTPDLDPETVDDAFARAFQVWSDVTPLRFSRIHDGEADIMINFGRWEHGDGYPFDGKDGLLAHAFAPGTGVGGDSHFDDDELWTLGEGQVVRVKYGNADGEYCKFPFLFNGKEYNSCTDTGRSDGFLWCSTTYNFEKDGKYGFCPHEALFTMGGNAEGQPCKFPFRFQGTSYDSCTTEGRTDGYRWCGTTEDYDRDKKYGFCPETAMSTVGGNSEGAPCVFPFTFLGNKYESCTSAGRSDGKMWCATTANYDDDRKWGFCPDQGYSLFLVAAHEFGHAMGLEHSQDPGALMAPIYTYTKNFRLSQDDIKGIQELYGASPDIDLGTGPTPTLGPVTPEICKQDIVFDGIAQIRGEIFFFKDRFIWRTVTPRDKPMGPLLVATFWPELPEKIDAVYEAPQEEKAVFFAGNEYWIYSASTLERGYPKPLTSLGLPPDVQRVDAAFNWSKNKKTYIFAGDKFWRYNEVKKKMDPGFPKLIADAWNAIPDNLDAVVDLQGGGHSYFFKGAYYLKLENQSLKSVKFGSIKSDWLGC

| SMILES | pIC50 [1] | pIC50 [2] | also measured |
| --- | --- | --- | --- |
| O=C(Nc1ccc(S(=O)(=O)N[C@H](Cc2c[nH]c3ccccc23)C(=O)O)cc1)c1ccc(F)nc1 | 8.15 | 7.77 | pIC50 (Interstitial collagenase): < 6.00 |
| COc1ccc(C(=O)Nc2ccc(S(=O)(=O)N[C@H](Cc3c[nH]c4ccccc34)C(=O)O)cc2)cc1 | > 9.00 | 7.96 |  |
| CC(C)COc1ccc(C(=O)Nc2ccc(S(=O)(=O)N[C@H](Cc3c[nH]c4ccccc34)C(=O)O)cc2)cc1 | > 9.00 | 6.34 |  |
| CC(C)Oc1ccc(C(=O)Nc2ccc(S(=O)(=O)N[C@H](Cc3c[nH]c4ccccc34)C(=O)O)cc2)cc1 | > 9.00 | 7.01 |  |
| O=C(Nc1ccc(S(=O)(=O)N[C@H](Cc2c[nH]c3ccccc23)C(=O)O)cc1)c1ccnc(F)c1 | 7.85 | 7.11 |  |
| O=C(Nc1ccc(S(=O)(=O)N[C@H](Cc2c[nH]c3ccccc23)C(=O)O)cc1)c1cccnc1F | 6.85 | < 6.00 |  |
| O=C(Nc1ccc(S(=O)(=O)N[C@H](Cc2c[nH]c3ccccc23)C(=O)O)cc1)c1ccc([18F])cc1 |  |  | Drug uptake [3]: Active; Drug uptake (Bone): Not Active; dose excreted [4]: 85%; Drug metabolism (Blood): Not Active; Stability (Plasma [5]): Stable; Stability (Plasma [6]): Stable |
| O=C(Nc1ccc(S(=O)(=O)N[C@H](Cc2c[nH]c3ccccc23)C(=O)O)cc1)c1cc(F)ccn1 | 8.28 | 7.42 |  |
| O=C(Nc1ccc(S(=O)(=O)N[C@H](Cc2c[nH]c3ccccc23)C(=O)O)cc1)c1ccc(OC(F)(F)F)cc1 | 8.32 | 7.68 |  |

Second part, led by results:

| pIC50 [1] | pIC50 [2] | SMILES | also measured |
| --- | --- | --- | --- |
| 8.44 | 7.00 | COc1ccc(Oc2ccc(S(=O)(=O)N[C@H](Cc3c[nH]c4ccccc34)C(=O)O)cc2)cc1 |  |
| 8.24 | 6.64 | O=C(O)[C@@H](Cc1c[nH]c2ccccc12)NS(=O)(=O)c1ccc(-c2ccc(Cl)cc2)cc1 |  |
| 8.74 | 8.15 | O=C(Nc1ccc(S(=O)(=O)N[C@H](Cc2c[nH]c3ccccc23)C(=O)O)cc1)c1ccc(F)cc1 | pIC50 (Interstitial collagenase): < 6.00 |
| > 9.00 | 8.96 | O=C(Nc1ccc(S(=O)(=O)N[C@H](Cc2c[nH]c3ccccc23)C(=O)O)cc1)c1ccc(I)cc1 |  |
| 8.32 | 7.55 | COc1ccc(-c2ccc(S(=O)(=O)N[C@H](Cc3c[nH]c4ccccc34)C(=O)O)cc2)cc1 |  |
| 9.05 | 9.00 | O=C(Nc1ccc(S(=O)(=O)N[C@H](Cc2c[nH]c3ccccc23)C(=O)O)cc1)c1ccc(Br)cc1 | pIC50 (Interstitial collagenase): < 6.00 |
